GPR7 antag – GPR7 receptor antagonists, primary screen, cell-based, fluorescence, single concentration | inhibition, % at 4.4 µM | 1.1% of 290,000 active | Neuropeptides B/W receptor type 1 (Homo sapiens), P48145 | GPR7-expressing cells, fluorescence antagonist assay; in the data active = inhibition above about 16%, passing the limit was not always enough;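 also: cells stimulated with the agonist NPW; 0% = agonist with vehicle and 100% = vehicle without agonist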
CHO parental Ca – ATP-evoked calcium signal inhibitors, parental CHO, primary screen, counter-screen for OX1R antagonist project, cell-based, fluorescence, Fluo-8 calcium dye; parental CHO-K1, ATP-induced calcium, Fluo-8 fluorescence; inhibition, % at 5.6 µM; 0.63% of 330,000 active;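 active = inhibition above that plate's mean sample inhibition plus 3 SD, cut at about 26% in these data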;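 also: 0% = ATP-challenged DMSO wells and 100% = DMSO wells without ATP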
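Test system: parental CHO cells; detection: calcium-sensitive Fluo-8 fluorescence; evaluation: percent inhibition of calcium signal; also added: ATP as calcium-mobilizing challenge; repeats: one well per compound; control set: ATP-challenged DMSO wells low, unchallenged DMSO wells high; compound: single nominal dose of 5.6 µM per compound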
OX1R antag-1 – OX1R (HCRTR1) antagonists, primary screen, fluorescence, CHO/OX1R cells, Fluo-8 calcium, orexin A; Orexin/Hypocretin receptor type 1 (Homo sapiens), O43613; inhibition, % at 5 µM; 0.43% of 330,000 active; AID 434989, 2010; Fluo-8 calcium fluorescence;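 active = inhibition above its plate's threshold, mean inhibition of all tested compounds on the plate plus 3 SD, cut at about 37% in these data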;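 also: 0% = orexin A challenge wells and 100% = SB-334867-A antagonist wells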
Target sequence (O43613 whole entry, looked up): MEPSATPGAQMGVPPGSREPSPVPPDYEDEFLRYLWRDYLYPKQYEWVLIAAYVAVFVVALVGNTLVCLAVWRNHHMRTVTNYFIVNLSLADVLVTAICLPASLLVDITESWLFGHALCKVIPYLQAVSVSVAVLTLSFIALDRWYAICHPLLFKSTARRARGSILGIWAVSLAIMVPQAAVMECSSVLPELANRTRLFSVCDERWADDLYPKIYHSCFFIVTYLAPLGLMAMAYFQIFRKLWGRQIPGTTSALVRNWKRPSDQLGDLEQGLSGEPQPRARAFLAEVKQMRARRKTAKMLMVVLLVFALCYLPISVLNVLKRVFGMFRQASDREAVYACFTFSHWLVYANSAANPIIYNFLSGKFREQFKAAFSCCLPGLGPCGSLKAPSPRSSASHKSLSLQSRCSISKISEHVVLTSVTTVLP
TRPML3 agonist – human TRPML3 channel agonists, primary screen, cell-based, HEK293 TRPML3-YFP, Fluo-8 calcium fluorescence, 3 µM; Mucolipin-3 (Homo sapiens), Q8TDD5; 100% = the carbachol control signal; activation, % at 3 µM; 0.29% of 220,000 active;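 active = activation above its plate's cutoff, the mean activation of the plate's test wells plus 3 SD, cut at about 12% in these data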;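 also: 0% = DMSO only wells and 100% = carbachol wells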
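Material: HEK293 cells stably carrying human TRPML3-YFP; compound dosing: single dose, 3 µM final nominal compound, 0.3% DMSO final; incubation: 1-h 37 °C dye load, 5-s basal, 120-s post-compound reads; technique: Fluo-8 intracellular calcium fluorescence, excitation 470-495 nm, emission 515-575 nm; read-out basis: percent activation from peak-to-basal fluorescence ratio, scaled between DMSO and carbachol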
OX1R antag-2 – antagonists of human orexin 1 receptor (OX1R). inhibition, % at 6.6 µM. Orexin/Hypocretin receptor type 1 (Homo sapiens), O43613. 1.8% of 330,000 active. OX1R-expressing cells, FRET antagonist read-out; in the data active = inhibition mostly above about 38%, no sharp cut-off; inactive = mostly below about 40%;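 also: 0% = agonist challenge alone and 100% = reference antagonist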
TRPN1 ag – zebrafish TRPN1 channel agonists, primary screen, cell-based, HEK293, calcium fluorescence. transient receptor potential cation channel N1 (TRPN1/NompC), Danio rerio. HEK293 zebrafish TRPN1-YFP, Fluo-8 calcium fluorescence; 100% = response to 87 µM carbachol. activation, % at 3 µM. 0.18% of 220,000 active. AID 1424, 2008;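 active = activation above its plate's cutoff, the mean activation of test wells on that plate plus 3 SD, cut at about 19% in these data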;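 also: 0% = DMSO alone and 100% = 87 µM carbachol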
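Material: zebrafish TRPN1-YFP in HEK293 cells. Doses: one dose of 3 µM, 0.3% DMSO. Incubation: dye 1 h 37 °C plus 30 min RT. Measured by: intracellular calcium fluorescence with Fluo-8.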
* marks the source's active call; other numbers are inactive results; nt = not tested or not shown; ! = a repeat was not active. Hits are enriched below; roughly 3.2% of the tested compounds scored in any of these assays.

SMILES | GPR7 antag | CHO parental Ca | OX1R antag-1 | TRPML3 agonist | OX1R antag-2 | TRPN1 ag
Cc1cccc(NCCC(=O)c2ccc([N+](=O)[O-])cc2)c1C | -12 | -10 | -17 | 1 | 42* | 1
Cc1cc2cc(CCNC(=O)C(=O)c3c[nH]c4ccccc34)c(=O)[nH]c2cc1C | 4 | -20 | 2 | 0 | 65* | 1
C/C(O)=C(\N=Nc1cc(C)ccc1O)C(N)=O | 0 | -1 | -20 | 1 | 23 | 2
CN(c1ccccc1)S(=O)(=O)c1cccc(NC(=O)CN2CCCc3ccccc32)c1 | -2 | 33* | 12 | 2 | 24 | 1
O=[N+]([O-])c1cc(Br)c2nsnc2c1N1CCOCC1 | 20 | -9 | -15 | nt | 29* | nt
Cc1cc(C)c(OCC(=O)Nc2ccc3c(c2)OCO3)cc1C | 8 | 44* | -4 | -1 | 8 | 1
O=S1OCCN1c1ccccc1 (centres undefined) | 0 | -3 | -7 | nt | -2 | nt
COc1cccc(CNC(=O)CN2C(=O)COc3ccc(S(=O)(=O)N4CCC(C)CC4)cc32)c1 | -18 | -27 | -39 | nt | 12 | nt
O=C(COC(=O)c1cc(S(=O)(=O)Nc2ccccc2Cl)ccc1O)Nc1nc2ccccc2s1 | 0 | nt | nt | 1 | nt | 1
Cc1ccc(S(=O)(=O)Nc2cccc(C(=O)NCC(c3ccc(F)cc3)N3CCOCC3)c2)cc1 (centres undefined) | nt | -17 | 15 | nt | 36* | nt
Cc1ccc(CC(NC(=O)c2ccc(C)cc2)C(=O)O)cc1 (centres undefined) | nt | -1 | -12 | nt | 4 | nt
Cc1cc(NC(=O)c2noc3c2CCc2ccccc2-3)no1 | nt | -7 | -10 | nt | 12 | nt
CCC(=C(c1ccc(OC)cc1)c1ccc(OC)cc1)c1cn(CC(O)CN2CCN(C)CC2)c2ccccc12 (centres undefined) | 8 | 14 | 0 | 1 | 1 | 2
CC(=O)Nc1cccc(NC(=O)CSc2ncc(-c3ccc(Cl)cc3)n2Cc2ccco2)c1 | 37* | 61* | 73* | 0 | 82* | 4
COc1ccc(Cl)cc1NC(=O)CN(C)C(=O)c1ccc(-n2nc(C)cc2C)cc1 | nt | -16 | -7 | nt | 4 | nt
CCN1C(=O)CS/C1=N\S(=O)(=O)c1ccc(Cl)cc1 | -7 | -15 | -25 | 1 | 5 | 1
O=[N+]([O-])c1ccc(S(=O)(=O)N2CCN(C3CCN(Cc4ccccc4)CC3)CC2)cc1 | 0 | -15 | -12 | nt | 63* | nt
O=C1c2ccccc2C(=O)C1c1ccc2ccccc2n1 | 1 | -6 | -19 | 0 | 51* | 3
O=[N+]([O-])c1ccc(S(=O)(=O)Nc2ccncc2)cc1 | -13 | 15 | -1 | nt | 25 | nt
C[C@H](CO)N1C[C@H](C)[C@@H](CN(C)C(=O)Nc2ccc(C(F)(F)F)cc2)Oc2c(NC(=O)Nc3ccc(C(F)(F)F)cc3)cccc2C1=O | nt | 41* | 24 | nt | 9 | nt
N#CC1(NC(=O)COC(=O)c2cc([N+](=O)[O-])ccc2N2CCOCC2)CCCCC1 | nt | -6 | -18 | nt | 52* | nt
Cn1cc(C(=O)N/N=C/c2c(O)ccc3ccccc23)ccc1=O | -3 | -12 | -12 | 0 | 39* | 0
CC1Oc2ccccc2C=C1/C=N/NC(=O)c1ccccc1O (centres undefined) | 9 | -2 | 9 | 1 | 75* | 11
Cc1ccc(C)c(NC(=O)CN(C)C(=O)c2ccc(S(=O)(=O)N(C)c3ccccc3)cc2)c1 | nt | -15 | -4 | nt | 30* | nt
Cc1cc(C(=O)NCCc2ccc(Cl)cc2)c2ccccc2n1 | 5 | -15 | 16 | nt | 50* | nt
SMILES | GPR7 antag | CHO parental Ca | OX1R antag-1 | TRPML3 agonist | OX1R antag-2 | TRPN1 ag
Cc1cccc2[nH]c3c(N4CC=C(c5ccc(F)cc5)CC4)ncnc3c12 | -12 | 36* | 19 | -1 | 77* | -1
CCOC(=O)Cn1nnc(-c2ccccc2)n1 | -8 | -3 | 4 | 1 | 6 | 1
COc1ccc(NS(=O)(=O)c2ccc(NS(=O)(=O)c3cccs3)cc2)cc1 | 15 | -5 | -16 | nt | 8 | nt
C=C1CCN([C@H](C(=O)OCc2cccc(C)c2)C(C)C)S(=O)(=O)c2ccccc21 | nt | 11 | 3 | nt | 40 | nt
O=C(Nc1cc2c3c(c1)CC(=O)N3CCC2)C1CCCCC1 | nt | -17 | -27 | nt | 17 | nt
CC(C)Cn1c(N)c(C(=O)COC(=O)c2cc(F)cc(F)c2)c(=O)n(C)c1=O | 18* | -7 | -8 | 3 | 29 | 4
N#C/C(=C\c1coc2ccc(O)cc2c1=O)C(=O)Nc1nc2ccccc2s1 | -4 | 64* | 81* | 64* | 65* | 222*
COc1cccc2cc(C(=O)OCC(=O)N3CC(C)OC(C)C3)c(=O)oc12 (centres undefined) | nt | -11 | 1 | nt | 53* | nt
CN(CC(=O)N1CCc2ccccc21)S(=O)(=O)c1cccc2cccnc12 | -1 | -1 | -4 | -1 | 60* | 1
Cc1ccc(C)c(N2CCN(S(=O)(=O)c3ccc4c(c3)CC(C)N4C(=O)C3CC3)CC2)c1 (centres undefined) | -1 | -15 | -1 | nt | 2 | nt
CC(Oc1ccc2c3c(c(=O)oc2c1)CCCC3)C(=O)NCC(O)c1ccccc1 (centres undefined) | -24 | -12 | -28 | nt | 8 | nt
CCOC(=O)C1CCCN(S(=O)(=O)c2ccccc2)C1 (centres undefined) | -13 | -4 | -21 | 0 | 17 | 0
COc1ccc(C2(C)NC(=O)N(CC3CCCCC3)C2=O)cc1 (centres undefined) | 5 | -15 | 2 | nt | 9 | nt
CCn1cc(C(=O)Nc2cccc(C)c2)c(=O)c2ccc(C)nc21 | -4 | -7 | -20 | 1 | 1 | 1
CCCOc1ccc(C(=O)NCC(c2ccco2)N(C)C)cc1 (centres undefined) | 5 | -7 | -27 | 0 | 13 | 0
CC1(C)CCCC(C)(C)N1CC(O)COCCOc1ccc(Br)cc1 (centres undefined) | -3 | -20 | -9 | 2 | 6 | -1
c1ccc(-c2ccc(C(c3ccccc3)n3ccnc3)cc2)cc1 (centres undefined) | 36*! | -8 | -18 | -1 | 23 | -1
Cc1cc(OCC(=O)Nc2ccncc2)c(C)cc1Br | 19 | 58* | 14 | 3 | 28 | 4
CCS(=O)c1ccccc1C(=O)OCC(=O)N1CCC(c2ccccc2)=N1 (centres undefined) | nt | -20 | -15 | nt | 6 | nt
Cc1ccc(C(C(=O)NC2CCCC2)N(C(=O)Cc2cccs2)c2ccc(C)c(C)c2)o1 (centres undefined) | 11 | 40* | 13 | -1 | 53* | 1
Cc1cc2oc(=O)cc(CN(C)Cc3ccccc3)c2cc1C(C)C | -32 | 31* | 12 | nt | 0 | nt
O=S(=O)(Nc1ccccc1OC(F)F)c1ccc(S(=O)(=O)N2CCCC2)cc1 | nt | -11 | 8 | nt | 31* | nt
CCN(c1cccc(C)c1)S(=O)(=O)c1ccc2c(c1)oc(=O)n2C | 14 | -13 | -22 | nt | 9 | nt
